Residues, ends and D or L forms follow the SMILES beside them. *: point of attachment. Propyl(2R-PamO,3-PamO) = CCCCCCCCCCCCCCCC(=O)OC[C@H](C*)OC(=O)CCCCCCCCCCCCCCC; X1 = CC(=O)NCCCOCCOCCOCCCNC(=O)COCC(=O)*
Experiments:
Toll-like receptor 2 [1] = target: T1, Toll-like receptor 2 (Homo sapiens, UniProt O60603); assay: Agonist activity at human TLR2 expressed in HEK293 cells assessed as induction of NF-kappaB signaling after 24 hrs by luminescence based luciferase reporter gene assay
Toll-like receptor 2 [2] = target: T1, Toll-like receptor 2; assay: Displacement of Eu-DTPA from human TLR2 expressed in SU.86.86 cells after 1 hr
Toll-like receptor 2 [3] = target: T1, Toll-like receptor 2; assay: Displacement of Eu-DTPA from human TLR2 expressed in HEK293 cells after 1 hr
Outline: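 Live-cell europium TRF competition binding in HEK-293/hTLR2 (poly-D-lysine plates) or SU.86.86 cells grown 2 days to ~80% confluence. Unlabeled ligand 1 μM to 0.01 nM plus 90 nM Eu-DTPA-labeled tracer, 1 h at 37°C; three washes, enhancement solution 30 min at 37°C, read at 340 nm excitation/615 nm emission with time delay.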

T1 sequence (O60603 whole entry): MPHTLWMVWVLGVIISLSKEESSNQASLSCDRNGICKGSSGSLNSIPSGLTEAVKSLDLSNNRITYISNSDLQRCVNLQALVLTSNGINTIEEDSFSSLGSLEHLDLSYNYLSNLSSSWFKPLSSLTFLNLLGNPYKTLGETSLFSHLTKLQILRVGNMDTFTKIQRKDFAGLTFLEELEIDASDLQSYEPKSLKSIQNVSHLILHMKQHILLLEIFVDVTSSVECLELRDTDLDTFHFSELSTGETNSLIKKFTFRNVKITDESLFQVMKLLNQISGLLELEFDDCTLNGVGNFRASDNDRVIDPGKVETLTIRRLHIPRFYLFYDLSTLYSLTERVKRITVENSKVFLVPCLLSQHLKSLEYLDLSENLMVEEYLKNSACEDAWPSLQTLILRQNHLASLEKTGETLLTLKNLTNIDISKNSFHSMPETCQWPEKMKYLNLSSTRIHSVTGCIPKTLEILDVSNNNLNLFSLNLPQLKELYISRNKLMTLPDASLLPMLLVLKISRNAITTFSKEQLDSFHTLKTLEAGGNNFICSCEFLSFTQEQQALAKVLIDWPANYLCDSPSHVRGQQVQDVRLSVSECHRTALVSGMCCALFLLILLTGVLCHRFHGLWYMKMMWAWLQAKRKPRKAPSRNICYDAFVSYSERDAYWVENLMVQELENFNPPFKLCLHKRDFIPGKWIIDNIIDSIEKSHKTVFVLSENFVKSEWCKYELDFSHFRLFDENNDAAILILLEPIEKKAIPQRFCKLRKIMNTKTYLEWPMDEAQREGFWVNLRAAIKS

EC50 (Toll-like receptor 2 [1]) | Ki (Toll-like receptor 2 [2]) | Ki (Toll-like receptor 2 [3]) | Structure (SMILES)
34 nM | 67 nM | 11 nM | CCCCCCCCCCCCCCCC(=O)OCC(CSCC(NC(=O)COCC(=O)NCCCOCCOCCOCCCNC(=O)CCSC1CC(=O)N(CCNC(=O)CCCCC[N+]2=C(/C=C/C=C/C=C3/Cc4cc(S(=O)(=O)O)ccc4N3CC)Cc3cc(S(=O)(=O)[O-])ccc32)C1=O)C(=O)NCC(=O)NC(CO)C(=O)NCCCOCCOCCOCCCNC(=O)COCC(N)=O)OC(=O)CCCCCCCCCCCCCCC (centres undefined)
25 nM | – | – | CCCCCCCCCCCCCCCC(=O)OC[C@H](CSC[C@H](NC(=O)COCC(=O)NCCCOCCOCCOCCCNC(C)=O)C(=O)N[C@@H](CO)C(=O)N[C@@H](CCCNC(=N)N)C(=O)N[C@@H](Cc1ccccc1)C(=O)N[C@@H](CC(=O)O)C(=O)N[C@@H](CCC(=O)O)C(=O)N[C@@H](CC(=O)O)C(=O)N[C@@H](CC(=O)O)C(=O)N[C@@H](CC(C)C)C(=O)N[C@@H](CCC(=O)O)C(N)=O)OC(=O)CCCCCCCCCCCCCCC (X1-C(Propyl(2R-PamO,3-PamO))SRFDEDDLE-NH2)
